In ChEMBL document CHEMBL4725345, “DFG-1 Residue Controls Inhibitor Binding Mode and Affinity, Providing a Basis for Rational Design of Kinase Inhibitor Selectivity” (J Med Chem, 2020):

Columns and labels:
[1] = target: Receptor-interacting serine/threonine-protein kinase 2 (Homo sapiens) (UniProt O43353); experiment: Binding affinity to RIPK2 (unknown origin) assessed as change in melting temperature at 10 uM incubated for 10 mins using SYPRO orange dye by RT-PCR-based fluorescence assay
How it was run: (§1)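 Recombinant kinase domain at 2 μM in 10 mM HEPES pH 7.5, 500 mM NaCl, mixed with 10 μM inhibitor for 10 min at room temperature; SYPRO orange added at 1:1000; temperature-dependent unfolding fluorescence read on a real-time PCR instrument; Tm shift derived by a previously described method.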

[2] = target: AP2-associated protein kinase 1 (Homo sapiens) (UniProt Q2M2I8); experiment: Binding affinity to AAK1 (unknown origin) assessed as change in melting temperature at 10 uM incubated for 10 mins using SYPRO orange dye by RT-PCR-based fluorescence assay; how it was run: as §1
[3] = target: Cyclin-G-associated kinase (Homo sapiens) (UniProt O14976); experiment: Binding affinity to GAK (unknown origin) assessed as change in melting temperature at 10 uM incubated for 10 mins using SYPRO orange dye by RT-PCR-based fluorescence assay; how it was run: as §1
[4] = target: Myosin light chain kinase family member 4 (Homo sapiens) (UniProt Q86YV6); experiment: Binding affinity to SgK085 (unknown origin) assessed as change in melting temperature at 10 uM incubated for 10 mins using SYPRO orange dye by RT-PCR-based fluorescence assay; how it was run: as §1
[5] = target: Serine/threonine-protein kinase 17B (Homo sapiens) (UniProt O94768); experiment: Binding affinity to DRAK2 (unknown origin) assessed as change in melting temperature at 10 uM incubated for 10 mins using SYPRO orange dye by RT-PCR-based fluorescence assay; how it was run: as §1
Chain of Serine/threonine-protein kinase 17B (Homo sapiens) (O94768 whole entry): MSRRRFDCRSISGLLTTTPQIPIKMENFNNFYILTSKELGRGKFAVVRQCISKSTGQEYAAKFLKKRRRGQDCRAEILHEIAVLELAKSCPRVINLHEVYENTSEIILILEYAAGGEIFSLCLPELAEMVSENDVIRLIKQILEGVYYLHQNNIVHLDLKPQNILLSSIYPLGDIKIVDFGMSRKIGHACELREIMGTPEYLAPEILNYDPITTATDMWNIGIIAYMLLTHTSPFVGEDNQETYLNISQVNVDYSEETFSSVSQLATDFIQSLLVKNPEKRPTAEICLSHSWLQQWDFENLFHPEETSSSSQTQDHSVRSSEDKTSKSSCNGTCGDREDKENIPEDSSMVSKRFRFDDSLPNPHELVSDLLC

[6] = target: Bone morphogenetic protein receptor type-2 (Homo sapiens) (UniProt Q13873); experiment: Binding affinity to BMPR2 (unknown origin) assessed as change in melting temperature at 10 uM incubated for 10 mins using SYPRO orange dye by RT-PCR-based fluorescence assay; how it was run: as §1
Chain of Bone morphogenetic protein receptor type-2 (Homo sapiens) (Q13873 whole entry): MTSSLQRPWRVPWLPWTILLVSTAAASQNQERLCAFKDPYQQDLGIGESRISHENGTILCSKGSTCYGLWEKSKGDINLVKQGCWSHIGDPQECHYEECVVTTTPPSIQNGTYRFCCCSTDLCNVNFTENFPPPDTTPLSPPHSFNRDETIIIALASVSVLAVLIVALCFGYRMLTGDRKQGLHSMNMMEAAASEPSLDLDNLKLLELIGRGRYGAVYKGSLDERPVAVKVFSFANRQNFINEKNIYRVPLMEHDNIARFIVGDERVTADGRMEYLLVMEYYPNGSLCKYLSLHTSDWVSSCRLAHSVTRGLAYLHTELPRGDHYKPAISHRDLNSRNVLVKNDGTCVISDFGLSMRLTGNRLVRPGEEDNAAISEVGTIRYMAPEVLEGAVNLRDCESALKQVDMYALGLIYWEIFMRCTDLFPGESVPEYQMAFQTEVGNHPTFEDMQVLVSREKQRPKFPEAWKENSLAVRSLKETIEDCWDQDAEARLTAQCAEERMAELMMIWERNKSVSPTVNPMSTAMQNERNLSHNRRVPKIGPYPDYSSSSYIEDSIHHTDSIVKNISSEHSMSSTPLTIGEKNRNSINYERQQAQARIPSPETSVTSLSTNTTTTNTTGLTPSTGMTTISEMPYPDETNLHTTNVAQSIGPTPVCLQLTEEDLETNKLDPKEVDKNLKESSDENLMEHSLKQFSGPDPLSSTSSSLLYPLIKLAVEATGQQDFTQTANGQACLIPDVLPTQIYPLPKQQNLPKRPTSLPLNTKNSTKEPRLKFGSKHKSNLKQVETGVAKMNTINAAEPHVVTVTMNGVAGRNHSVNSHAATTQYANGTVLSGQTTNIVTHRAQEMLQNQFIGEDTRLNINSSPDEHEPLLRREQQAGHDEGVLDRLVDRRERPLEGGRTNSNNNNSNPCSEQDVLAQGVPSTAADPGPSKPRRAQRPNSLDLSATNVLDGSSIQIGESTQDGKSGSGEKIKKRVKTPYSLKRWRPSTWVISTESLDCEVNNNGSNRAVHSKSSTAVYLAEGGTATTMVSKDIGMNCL

[7] = target: Activin receptor type-1 (Homo sapiens) (UniProt Q04771); experiment: Binding affinity to ACVR1 (unknown origin) assessed as change in melting temperature at 10 uM incubated for 10 mins using SYPRO orange dye by RT-PCR-based fluorescence assay; how it was run: as §1
Chain of Activin receptor type-1 (Homo sapiens) (Q04771 whole entry): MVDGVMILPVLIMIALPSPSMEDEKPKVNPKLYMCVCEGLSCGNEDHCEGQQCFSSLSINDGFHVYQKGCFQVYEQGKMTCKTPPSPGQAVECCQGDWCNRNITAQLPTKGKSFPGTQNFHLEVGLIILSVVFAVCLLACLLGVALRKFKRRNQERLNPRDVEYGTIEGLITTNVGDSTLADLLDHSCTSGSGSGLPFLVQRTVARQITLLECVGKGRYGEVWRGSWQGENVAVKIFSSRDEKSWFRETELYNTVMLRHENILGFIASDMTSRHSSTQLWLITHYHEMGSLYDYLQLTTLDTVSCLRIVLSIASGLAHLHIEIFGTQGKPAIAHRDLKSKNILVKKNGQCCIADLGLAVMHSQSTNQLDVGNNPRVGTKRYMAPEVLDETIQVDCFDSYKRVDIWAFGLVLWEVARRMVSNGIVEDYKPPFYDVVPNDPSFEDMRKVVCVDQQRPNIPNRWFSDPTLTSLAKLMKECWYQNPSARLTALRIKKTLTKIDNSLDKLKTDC

[8] = target: Tyrosine-protein kinase JAK1 (Homo sapiens) (UniProt P23458); experiment: Binding affinity to JAK1 (unknown origin) assessed as change in melting temperature at 10 uM incubated for 10 mins using SYPRO orange dye by RT-PCR-based fluorescence assay; how it was run: as §1
Chain of Tyrosine-protein kinase JAK1 (Homo sapiens) (P23458 whole entry): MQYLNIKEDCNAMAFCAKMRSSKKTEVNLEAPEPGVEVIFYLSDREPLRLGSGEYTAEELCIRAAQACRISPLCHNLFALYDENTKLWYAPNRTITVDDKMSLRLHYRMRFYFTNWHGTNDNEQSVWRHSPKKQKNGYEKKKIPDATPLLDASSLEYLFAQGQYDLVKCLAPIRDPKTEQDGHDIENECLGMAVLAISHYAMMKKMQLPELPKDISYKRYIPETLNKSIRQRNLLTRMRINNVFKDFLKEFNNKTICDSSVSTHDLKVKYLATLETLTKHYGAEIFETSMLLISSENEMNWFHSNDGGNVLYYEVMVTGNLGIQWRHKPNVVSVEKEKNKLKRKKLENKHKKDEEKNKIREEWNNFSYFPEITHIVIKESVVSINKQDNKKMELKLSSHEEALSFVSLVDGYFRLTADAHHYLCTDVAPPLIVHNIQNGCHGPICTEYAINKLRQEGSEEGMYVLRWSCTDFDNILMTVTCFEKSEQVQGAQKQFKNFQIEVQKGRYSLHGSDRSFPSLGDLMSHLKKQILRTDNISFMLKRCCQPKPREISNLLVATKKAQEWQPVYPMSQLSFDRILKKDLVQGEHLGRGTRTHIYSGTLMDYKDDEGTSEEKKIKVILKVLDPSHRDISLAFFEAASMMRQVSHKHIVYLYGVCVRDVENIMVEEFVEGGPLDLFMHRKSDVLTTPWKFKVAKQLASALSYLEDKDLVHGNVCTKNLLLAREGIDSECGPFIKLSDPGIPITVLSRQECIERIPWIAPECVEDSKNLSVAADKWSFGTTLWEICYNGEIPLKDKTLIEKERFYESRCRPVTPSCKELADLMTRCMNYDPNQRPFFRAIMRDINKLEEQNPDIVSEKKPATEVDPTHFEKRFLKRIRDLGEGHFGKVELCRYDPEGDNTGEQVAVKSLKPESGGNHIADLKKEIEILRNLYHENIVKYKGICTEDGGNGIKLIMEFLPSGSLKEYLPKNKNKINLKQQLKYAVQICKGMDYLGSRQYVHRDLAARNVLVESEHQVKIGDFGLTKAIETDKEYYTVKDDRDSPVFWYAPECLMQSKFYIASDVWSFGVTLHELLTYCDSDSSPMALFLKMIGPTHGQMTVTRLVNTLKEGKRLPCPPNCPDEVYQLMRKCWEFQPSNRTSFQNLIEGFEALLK

[9] = target: Glycogen synthase kinase-3 beta (Homo sapiens) (UniProt P49841); experiment: Binding affinity to GSK3B (unknown origin) assessed as change in melting temperature at 10 uM incubated for 10 mins using SYPRO orange dye by RT-PCR-based fluorescence assay; how it was run: as §1
Chain of Glycogen synthase kinase-3 beta (Homo sapiens) (P49841 whole entry, looked up): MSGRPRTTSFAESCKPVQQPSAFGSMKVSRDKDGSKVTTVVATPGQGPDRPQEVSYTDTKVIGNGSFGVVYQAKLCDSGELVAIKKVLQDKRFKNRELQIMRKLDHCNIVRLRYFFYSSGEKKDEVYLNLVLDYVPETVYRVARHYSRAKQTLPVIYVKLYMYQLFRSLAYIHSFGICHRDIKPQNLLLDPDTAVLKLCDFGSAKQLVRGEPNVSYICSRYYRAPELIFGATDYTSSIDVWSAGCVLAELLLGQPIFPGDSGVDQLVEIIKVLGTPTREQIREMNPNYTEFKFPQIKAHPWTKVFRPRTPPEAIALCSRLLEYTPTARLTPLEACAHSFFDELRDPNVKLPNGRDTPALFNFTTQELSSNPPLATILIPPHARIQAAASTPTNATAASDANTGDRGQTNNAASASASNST

[10] = target: Bone morphogenetic protein receptor type-1B (Homo sapiens) (UniProt O00238); experiment: Binding affinity to BMPR1B (unknown origin) assessed as change in melting temperature at 10 uM incubated for 10 mins using SYPRO orange dye by RT-PCR-based fluorescence assay; how it was run: as §1
[11] = target: Serine/threonine-protein kinase pim-1 (Homo sapiens) (UniProt P11309); experiment: Binding affinity to PIM1 (unknown origin) assessed as change in melting temperature at 10 uM incubated for 10 mins using SYPRO orange dye by RT-PCR-based fluorescence assay
Chain of Serine/threonine-protein kinase pim-1 (Homo sapiens) (P11309 whole entry, looked up): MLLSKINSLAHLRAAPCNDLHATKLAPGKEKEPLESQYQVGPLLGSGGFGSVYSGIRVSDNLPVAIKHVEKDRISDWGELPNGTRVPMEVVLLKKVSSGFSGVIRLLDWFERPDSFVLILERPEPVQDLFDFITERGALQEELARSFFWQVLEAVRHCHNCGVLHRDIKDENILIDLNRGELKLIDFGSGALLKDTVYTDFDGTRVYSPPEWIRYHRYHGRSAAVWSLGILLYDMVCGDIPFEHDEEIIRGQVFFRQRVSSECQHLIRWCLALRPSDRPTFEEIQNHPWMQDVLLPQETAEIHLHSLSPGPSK

[12] = target: Bone morphogenetic protein receptor type-1A (Homo sapiens) (UniProt P36894); experiment: Binding affinity to BMPR1A (unknown origin) assessed as change in melting temperature at 10 uM incubated for 10 mins using SYPRO orange dye by RT-PCR-based fluorescence assay; how it was run: as §1
[13] = target: BMP-2-inducible protein kinase (Homo sapiens) (UniProt Q9NSY1); experiment: Binding affinity to BIKE (unknown origin) assessed as change in melting temperature at 10 uM incubated for 10 mins using SYPRO orange dye by RT-PCR-based fluorescence assay; how it was run: as §1
[14] = target: Serine/threonine-protein kinase pim-2 (Homo sapiens) (UniProt Q9P1W9); experiment: Binding affinity to PIM2 (unknown origin) assessed as change in melting temperature at 10 uM incubated for 10 mins using SYPRO orange dye by RT-PCR-based fluorescence assay; how it was run: as §1
Chain of Serine/threonine-protein kinase pim-2 (Homo sapiens) (Q9P1W9 whole entry, looked up): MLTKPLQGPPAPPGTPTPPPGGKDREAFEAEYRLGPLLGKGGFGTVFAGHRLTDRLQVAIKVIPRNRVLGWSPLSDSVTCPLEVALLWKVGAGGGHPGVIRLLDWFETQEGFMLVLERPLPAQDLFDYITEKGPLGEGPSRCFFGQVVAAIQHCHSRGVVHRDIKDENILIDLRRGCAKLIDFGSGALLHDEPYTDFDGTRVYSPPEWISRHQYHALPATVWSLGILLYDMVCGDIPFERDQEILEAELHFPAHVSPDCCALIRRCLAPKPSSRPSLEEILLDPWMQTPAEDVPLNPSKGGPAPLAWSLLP

[15] = target: Serine/threonine-protein kinase pim-3 (Homo sapiens) (UniProt Q86V86); experiment: Binding affinity to PIM3 (unknown origin) assessed as change in melting temperature at 10 uM incubated for 10 mins using SYPRO orange dye by RT-PCR-based fluorescence assay; how it was run: as §1
[16] = target: Ribosomal protein S6 kinase alpha-1 (Homo sapiens) (UniProt Q15418); experiment: Binding affinity to RSK1B (unknown origin) assessed as change in melting temperature at 10 uM incubated for 10 mins using SYPRO orange dye by RT-PCR-based fluorescence assay
[17] = species on record: Homo sapiens; experiment: Binding affinity to RSK4B (unknown origin) assessed as change in melting temperature at 10 uM incubated for 10 mins using SYPRO orange dye by RT-PCR-based fluorescence assay; how it was run: as §1
[18] = target: Activin receptor type-2B (Homo sapiens) (UniProt Q13705); experiment: Binding affinity to ACTR2B (unknown origin) assessed as change in melting temperature at 10 uM incubated for 10 mins using SYPRO orange dye by RT-PCR-based fluorescence assay; how it was run: as §1
[19] = target: T1, Serine/threonine-protein kinase haspin (Homo sapiens) (UniProt Q8TF76); experiment: Binding affinity to haspin (unknown origin) assessed as change in melting temperature at 10 uM incubated for 10 mins using SYPRO orange dye by RT-PCR-based fluorescence assay; how it was run: as §1
T1 sequence (whole entry): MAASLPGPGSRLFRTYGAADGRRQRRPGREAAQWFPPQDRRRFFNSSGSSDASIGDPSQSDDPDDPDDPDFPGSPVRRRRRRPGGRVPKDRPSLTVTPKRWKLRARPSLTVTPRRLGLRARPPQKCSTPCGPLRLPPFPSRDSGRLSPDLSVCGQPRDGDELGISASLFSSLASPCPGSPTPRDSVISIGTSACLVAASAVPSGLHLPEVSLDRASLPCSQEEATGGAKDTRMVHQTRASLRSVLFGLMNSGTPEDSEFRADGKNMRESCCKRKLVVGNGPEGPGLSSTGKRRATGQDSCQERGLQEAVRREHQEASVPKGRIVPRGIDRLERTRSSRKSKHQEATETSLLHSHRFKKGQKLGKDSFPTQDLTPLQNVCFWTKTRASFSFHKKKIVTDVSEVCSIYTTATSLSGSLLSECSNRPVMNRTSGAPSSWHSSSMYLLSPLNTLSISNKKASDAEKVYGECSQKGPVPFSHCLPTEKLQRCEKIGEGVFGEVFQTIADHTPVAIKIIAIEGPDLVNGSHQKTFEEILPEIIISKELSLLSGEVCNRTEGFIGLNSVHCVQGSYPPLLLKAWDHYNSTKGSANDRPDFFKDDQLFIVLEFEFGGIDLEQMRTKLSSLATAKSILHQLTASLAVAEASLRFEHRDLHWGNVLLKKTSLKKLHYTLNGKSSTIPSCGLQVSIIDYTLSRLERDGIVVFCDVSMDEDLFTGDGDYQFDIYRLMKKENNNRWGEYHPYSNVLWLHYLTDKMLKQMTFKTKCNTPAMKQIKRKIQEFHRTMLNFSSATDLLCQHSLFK

Chain of Receptor-interacting serine/threonine-protein kinase 2 (Homo sapiens) (O43353 whole entry, the tested form may be a part): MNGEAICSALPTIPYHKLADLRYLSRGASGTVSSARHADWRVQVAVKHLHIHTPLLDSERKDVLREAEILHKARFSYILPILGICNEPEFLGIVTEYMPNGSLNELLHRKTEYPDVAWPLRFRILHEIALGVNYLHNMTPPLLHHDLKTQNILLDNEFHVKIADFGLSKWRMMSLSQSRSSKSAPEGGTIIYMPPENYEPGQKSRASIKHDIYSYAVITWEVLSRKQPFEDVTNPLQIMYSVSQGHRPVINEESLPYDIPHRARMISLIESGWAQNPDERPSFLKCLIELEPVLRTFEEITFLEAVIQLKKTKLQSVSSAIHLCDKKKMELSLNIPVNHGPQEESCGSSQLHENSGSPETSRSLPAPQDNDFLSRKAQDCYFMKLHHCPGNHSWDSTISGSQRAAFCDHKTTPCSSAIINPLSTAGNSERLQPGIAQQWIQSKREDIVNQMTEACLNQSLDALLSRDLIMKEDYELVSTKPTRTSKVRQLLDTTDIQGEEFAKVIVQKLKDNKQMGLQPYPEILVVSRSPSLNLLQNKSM

ΔTm [1]: > 4 °C | ΔTm [2]: > 6 °C | ΔTm [3]: > 6 °C | ΔTm [4]: > 4 °C | ΔTm [5]: > 4 °C | ΔTm [6]: > 6 °C | ΔTm [7]: > 6 °C | ΔTm [8]: > 6 °C | ΔTm [9]: > 4 °C | ΔTm [10]: > 6 °C | ΔTm [11]: > 6 °C | ΔTm [12]: > 6 °C | ΔTm [13]: > 6 °C | ΔTm [14]: > 4 °C | ΔTm [15]: > 6 °C | ΔTm [16]: > 4 °C | ΔTm [17]: > 4 °C | ΔTm [18]: > 6 °C | ΔTm [19]: > 6 °C
SMILES: CC(=O)c1cccc(-c2cnc3ccc(NCC4CC4)nn23)c1
